These results are taken from ChEMBL document CHEMBL4368909, “Identification of Dihydrofuro[3,4- d]pyrimidine Derivatives as Novel HIV-1 Non-Nucleoside Reverse Transcriptase Inhibitors with Promising Antiviral Activities and Desirable Physicochemical Properties” (J Med Chem, 2019).

Data set [1] can be described thus: Protein binding in rat plasma assessed as recovery rate at 1 uM after 5 hrs by LC/MS analysis. The format is ADME, cell-free. The method, boiled down: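 Equilibrium dialysis against plasma proteins: human plasma for line 1, Wistar rat plasma for line 2. Reference drug tested at 1 μM. Recovery rate reported alongside percent protein-binding rate.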
For data set [2], the system named is Human immunodeficiency virus 1. Nature of the data set: Antiviral activity against wild type HIV1 3B infected in human MT4 cells assessed as reduction in virus-induced cytopathic effect after 5 days by MTT assay. The format is functional, organism-based. As to conditions: Human immunodeficiency virus 1, 3B, MT4, 120 h. For orientation: Cytopathic effects are the visible damage that an infection or toxin causes in cultured cells.

The test system of data set [3] is Human immunodeficiency virus 1. Kind of data set: Antiviral activity against HIV1 RES056 infected in human MT4 cells assessed as reduction in virus-induced cytopathic effect after 5 days by MTT assay. The format is functional, organism-based. As to conditions: Human immunodeficiency virus 1, RES056, MT4, 120 h.
Data set [4] can be described thus: Cytotoxicity against human MT4 cells after 5 days by MTT assay. It counts as cell-based. To be noted: MT4 cells. (Formazan colour is commonly taken as a measure of viable cells.)
The nature of data set [5]: Selectivity ratio of CC50 for human MT4 cells to EC50 for HIV1 3B infected in human MT4 cells. The format is toxicity, cell-based. As to conditions: read-out: Ratio CC50/EC50.
Data set [6] in a line: Selectivity ratio of CC50 for human MT4 cells to EC50 for HIV1 RES056 infected in human MT4 cells. It counts as toxicity, cell-based. To be noted: read-out: Ratio CC50/EC50.
For data set [7], the system named is Human immunodeficiency virus 2. Kind of data set: Antiviral activity against HIV2 ROD infected in human MT4 cells assessed as reduction in virus-induced cytopathic effect after 5 days by MTT assay. To be noted: Human immunodeficiency virus 2, ISOLATE ROD, MT4, 120 h.
Data set [8] is described as follows: Aqueous solubility of the compound at pH at 7.4 by HPLC analysis. The format is physicochemical. As to conditions: buffer, pH 7.4; read-out: solubility. In short, it runs like this: (§1)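 Aqueous solubility read by HPLC in buffer at pH 2.0, 7.0 or 7.4.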
The test system of data set [9] is Human immunodeficiency virus 1. Kind of data set: Antiviral activity against HIV1 harboring reverse transcriptase L100I mutant infected in human MT4 cells assessed as reduction in virus-induced cytopathic effect after 5 days by MTT assay. It counts as functional, organism-based. To be noted: Human immunodeficiency virus 1, MT4, 120 h.
Data set [10] has as its system Human immunodeficiency virus 1. Nature of the data set: Antiviral activity against HIV1 harboring reverse transcriptase Y181C mutant infected in human MT4 cells assessed as reduction in virus-induced cytopathic effect after 5 days by MTT assay. To be noted: Human immunodeficiency virus 1, MT4, 120 h. The format is functional, organism-based.
The subject of data set [11] is Human immunodeficiency virus 1. Kind of data set: Antiviral activity against HIV1 harboring reverse transcriptase E138K mutant infected in human MT4 cells assessed as reduction in virus-induced cytopathic effect after 5 days by MTT assay. The format is functional, organism-based. To be noted: Human immunodeficiency virus 1, MT4, 120 h.
Data set [12] relates to Human immunodeficiency virus 1. Nature of the data set: Antiviral activity against HIV1 harboring reverse transcriptase F227L/V106A double mutant infected in human MT4 cells assessed as reduction in virus-induced cytopathic effect after 5 days by MTT assay. The format is functional, organism-based. As to conditions: Human immunodeficiency virus 1, MT4, 120 h.
The nature of data set [13]: Aqueous solubility of the compound at pH at 7 by HPLC analysis. It counts as physicochemical. As to conditions: buffer, pH 7; read-out: solubility. The method, boiled down: as §1
Data set [14] in a line: Aqueous solubility of the compound in FASSIF by HPLC analysis. It counts as physicochemical. As to conditions: simulated gi fluid. In short, it runs like this:
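Solubility read by HPLC in fasted state simulated intestinal fluid (FaSSIF).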

A short description of data set [15]: Sub-acute toxicity in Kunming mouse assessed as alveolar interstitial thickening at 50 mg/kg/day, po administered for 2 weeks by hematoxylin and eosin staining-based assay. It counts as organism-based. To be noted: in vivo, 336 h. In short, it runs like this:
(§2)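 Mice were dosed orally at 50 mg/kg/day for 2 weeks and observed for behavioural abnormalities during treatment. Organs were then examined by hematoxylin–eosin staining.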

The nature of data set [16]: Sub-acute toxicity in Kunming mouse assessed as alveolar hemorrhage at 50 mg/kg/day, po administered for 2 weeks by hematoxylin and eosin staining-based assay. The format is organism-based. To be noted: in vivo, 336 h. In short, it runs like this:
as §2

Data set [17] can be described thus: Sub-acute toxicity in Kunming mouse assessed as proximal convoluted tubule edema in kidney at 50 mg/kg/day, po administered for 2 weeks by hematoxylin and eosin staining-based assay. To be noted: in vivo, 336 h. The format is organism-based. In short, it runs like this: as §2

Values after ≈ are worked out from the molar mass of the structure shown. Bounds are passed on as bounds.

With `CC(=O)CC(c1ccccc1)c1c(O)c2ccccc2oc1=O` (centres undefined) [WARFARIN], the Drug recovery in data set [1] is listed as 107%.
Broadly, the EC50 is the concentration needed to bring the measured effect to its halfway point. A word on the CC50: it is the concentration at which the toxic effect on the cells reaches its halfway point. Low values mean harm at low concentration, high ones better tolerance by the cells. Turning to `Cc1cc(C#N)cc(C)c1Oc1nc(NC2CCN(Cc3cccc(C(N)=O)c3)CC2)nc2c1SCCC2`, the values for the EC50 in [2], in data set [3] and in data set [7] were 5.1 nM, 1050 nM and over 5800 nM, respectively. This compound yielded a CC50 at 120 h in [4] of 5800 nM. For the same compound, the selectivity ratio was 1140 in [5] and 5.5 in data set [6].
A word on the solubility: it is the dissolved amount per volume that the medium holds. As to `Cc1cc(C#N)cc(C)c1Oc1nc(Nc2ccc(C#N)cc2)nc(N)c1Br` [ETRAVIRINE], the solubility in data set [8] is under 1 µg/mL; in data set [13], under 1 µg/mL; in data set [14] it was 13.2 µg/mL (≈ 30.3 µM). Also, the EC50 in data set [2] is 5.1 nM; in data set [3], 45.4 nM; in [9], 6 nM; in [10], 14.5 nM; in data set [11] it was 9.7 nM; in data set [12] it was 19.7 nM. The Activity entry in data set [15], in data set [16] and in data set [17] was “Toxic” each time.
